# Data from ChEMBL document CHEMBL4373727, “Thienopyrimidinone Derivatives That Inhibit Bacterial tRNA (Guanine37-N1)-Methyltransferase (TrmD) by Restructuring the Active Site with a Tyrosine-Flipping Mechanism” (J Med Chem, 2019).
# Calls of active or inactive are those of the source. Unless noted, the rule behind the calls is not given here.
# How the values were obtained:
# Erythrocyte = assay: Hemolytic activity in human RBC at 100 uM measured after 1 hr; format: ADME, cell-based
# How it was run: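 Fresh human RBCs were PBS-washed and resuspended to OD600 24, then mixed 1:1 by volume with compound serially diluted in PBS. Incubated 1 h at 37 °C without shaking and centrifuged at 1000g for 15 min. Triton X-100 served as positive control. Run in triplicate.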
# [1] = target: T1, tRNA (guanine-N(1)-)-methyltransferase (Pseudomonas aeruginosa (strain ATCC 15692 / DSM 22644 / CIP 104116 / JCM14847 / LMG 12228 / 1C / PRS 101 / PAO1)) (UniProt Q9HXQ1); assay: Binding affinity to Pseudomonas aeruginosa tRNA (guanine(37)-N1)-methyltransferase (Leu5 to Asp25 residues) expressed in Escherichia coli BL21 (DE3) Rosetta T1R cells assessed as thermal stabilization of protein by measuring change in melting temperature at 0.1 mM by SYPRO orange based thermal shift assay
# T1 sequence (whole entry): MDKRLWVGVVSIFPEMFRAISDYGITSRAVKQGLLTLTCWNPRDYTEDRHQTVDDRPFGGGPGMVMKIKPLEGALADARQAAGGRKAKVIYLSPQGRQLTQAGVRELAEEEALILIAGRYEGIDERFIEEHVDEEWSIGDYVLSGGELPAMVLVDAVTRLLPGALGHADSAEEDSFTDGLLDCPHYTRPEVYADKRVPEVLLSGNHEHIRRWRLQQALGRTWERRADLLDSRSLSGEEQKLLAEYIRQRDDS
# How it was run: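 Thermal shift: 4 μM TrmD with 5× SYPRO Orange and ligand in 50 mM Tris-HCl pH 8, 150 mM NaCl, 1 mM MgCl2, 1 mM DTT, 0.05% Tween-20. Buffer-only control. Heated from 25 to 95 °C in a real-time PCR instrument, and Tm taken as the unfolding midpoint. Ligand levels: SAH 2 mM, inhibitors 0.1 mM.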
# [2] = target: T1, tRNA (guanine-N(1)-)-methyltransferase (Pseudomonas aeruginosa (strain ATCC 15692 / DSM 22644 / CIP 104116 / JCM14847 / LMG 12228 / 1C / PRS 101 / PAO1)); assay: (§1) Inhibition of Pseudomonas aeruginosa tRNA (guanine(37)-N1)-methyltransferase (Leu5 to Asp25 residues) expressed in Escherichia coli BL21 (DE3) Rosetta T1R cells assessed as reduction in S-adenosyl-L-homocysteine production up to 50 uM preincubated for 15 mins followed by 1.5 uM of tRNALeu(CAG) substrate and SAM addition and measured after 45 mins by MTase-Glo assay
# How it was run: (§2)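 MTase-Glo luminescence assay. 8 nM TrmD preincubated 15 min at ambient temperature with serially diluted inhibitor (0–500 μM) in 50 mM Tris-HCl pH 8.0, 80 mM NaCl, 1 mM MgCl2, 0.5 mM DTT, 0.01% Triton X-100. Reaction with 2 μM SAM and tRNALeu(CAG), 45 min at 37 °C. Detection 30 min in the dark, SAH read against a standard curve. IC50 by nonlinear regression. Two independent experiments in duplicate.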
# Escherichia coli = assay: Antibacterial activity against Escherichia coli BW25113 incubated for 24 hrs by serial broth microdilution method; format: functional, organism-based
# How it was run: (§3)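 Log-phase cultures from four colonies grown overnight at 37 °C, inoculated at ~5×10^5 cells/mL in cation-adjusted Mueller–Hinton broth with serially diluted compound. Grown 24 h at 37 °C, then OD600 read. MIC50/MIC90 are the concentrations giving 50%/90% growth inhibition relative to drug-free controls. Two independent experiments in duplicate.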
# Enterococcus faecalis [3] = assay: Antibacterial activity against Enterococcus faecalis ATCC 51299 incubated for 24 hrs by serial broth microdilution method; format: functional, organism-based
# How it was run: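 Broth microdilution in brain heart infusion broth, ~5×10^5 cells/mL log-phase inoculum, serial compound dilutions, 24 h at 37 °C, OD600 read-out. MIC50/MIC90 are the concentrations giving 50%/90% growth inhibition relative to drug-free controls. Two independent experiments in duplicate.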
# Streptococcus pneumoniae [4] = assay: Antibacterial activity against Streptococcus pneumoniae ATCC 49619 at 100 uM incubated for 24 hrs; format: functional, organism-based
# How it was run: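 Single 100 μM screen in MH medium with 3% defibrinated sheep blood at 37 °C under 5% CO2, ~5×10^5 cells/mL, 24 h.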
# Staphylococcus aureus [5] = assay: Antibacterial activity against methicillin-resistant Staphylococcus aureus ATCC 43300 incubated for 24 hrs by serial broth microdilution method; format: functional
# How it was run: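 Growth read by OD600. MRSA in cation-adjusted Mueller–Hinton broth, M. smegmatis in complete 7H9. MIC50 and MIC90 are 50% and 90% growth inhibition versus drug-free controls. Two independent experiments, each in duplicate.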
# [6] = target: T2, tRNA (guanine-N(1)-)-methyltransferase (Pseudomonas aeruginosa (strain ATCC 15692 / DSM 22644 / CIP 104116 / JCM14847 / LMG 12228 / 1C / PRS 101 / PAO1), UniProt Q9HXQ1); assay: as §1, with “production” for “production up to 50 uM”; how it was run: as §2
# T2 sequence (Q9HXQ1 whole entry): T1 sequence (whole entry)
# Klebsiella pneumoniae = assay: Antibacterial activity against Klebsiella pneumoniae ATCC 13883 incubated for 24 hrs by serial broth microdilution method; format: functional, organism-based; how it was run: as §3
# Streptococcus pneumoniae [7] = assay: Antibacterial activity against Streptococcus pneumoniae ATCC 49619 incubated for 24 hrs by serial broth microdilution method; format: functional
# How it was run: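 Cultured in MH medium plus 3% defibrinated sheep blood at 37 °C, 5% CO2. Log-phase inoculum ~5×10^5 cells/mL was exposed to serial compound dilutions for 24 h. MIC50/MIC90 are relative to drug-free controls. Two independent experiments in duplicate.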
# Staphylococcus aureus [8] = assay: Antibacterial activity against methicillin-resistant Staphylococcus aureus ATCC 43300 at 100 uM incubated for 24 hrs; format: functional, organism-based
# How it was run: (§4)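 Single-concentration growth screen: 100 μM test compound with log-phase bacteria at about 5×10^5 cells/mL. Incubation 24 h at 37 °C. Growth read by OD600 and given as percent of untreated control. MRSA was grown in cation-adjusted Mueller–Hinton broth. M. smegmatis was grown in complete Middlebrook 7H9. Ampicillin and kanamycin served as positive controls.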
# Pseudomonas aeruginosa = assay: Antibacterial activity against Pseudomonas aeruginosa PA14 incubated for 24 hrs by serial broth microdilution method; format: functional, organism-based; how it was run: as §3
# Enterococcus faecalis [9] = assay: Antibacterial activity against Enterococcus faecalis ATCC 51299 at 100 uM incubated for 24 hrs; format: functional, organism-based
# How it was run: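 Single-concentration screen in brain heart infusion broth. Log-phase cells at ~5×10^5 cells/mL were grown with 100 μM compound for 24 h at 37 °C. Growth was read as OD600 and expressed as a percentage of untreated wells. DMSO and blank controls were included.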
# Salmonella enteritidis = assay: Antibacterial activity against Salmonella enteritidis ATCC 13076 incubated for 24 hrs by serial broth microdilution method; format: functional; details: Salmonella enterica subsp. enterica serovar Enteritidis; how it was run: as §3
# [10] = tested on: Mycolicibacterium smegmatis; assay: Antibacterial activity against Mycolicibacterium smegmatis MC2 155 at 100 uM incubated for 24 hrs; format: functional, organism-based; how it was run: as §4
# [11] = tested on: Mycobacterium tuberculosis; assay: Antibacterial activity against Mycobacterium tuberculosis ATCC 27294 at 100 uM incubated for 7 days; format: functional, organism-based
# Acinetobacter baumannii = assay: Antibacterial activity against Acinetobacter baumannii ATCC 17961 incubated for 24 hrs by serial broth microdilution method; format: functional; how it was run: as §3
smiles,measurement,setting,value
COc1ncnc2scc(C(=O)NCc3ccc(CNCc4ccccc4)cc3)c12,Activity,Erythrocyte,Non-Toxic
same,ΔTm,[1],1 to 2 °C
same,inhibition,[2],inactive
Cl.NCCCCCNCc1ccc(CNC(=O)c2csc3nc[nH]c(=O)c23)cc1,Activity,Escherichia coli,inactive
same,Activity,Enterococcus faecalis [3],inactive
same,Activity,Streptococcus pneumoniae [4],inactive
same,Activity,Staphylococcus aureus [5],inactive
same,IC50,[6],0.11 µM
same,Activity,Klebsiella pneumoniae,inactive
same,Activity,Streptococcus pneumoniae [7],inactive
same,Activity,Staphylococcus aureus [8],inactive
same,Activity,Pseudomonas aeruginosa,inactive
same,Activity,Erythrocyte,Non-Toxic
same,Activity,Enterococcus faecalis [9],inactive
same,Activity,Salmonella enteritidis,inactive
same,Activity,[10],inactive
same,Activity,[11],inactive
same,Activity,Acinetobacter baumannii,inactive
O=C(NCc1ccc(CNC(=O)c2cc(=O)c(O)cn2O)cc1)c1csc2nc[nH]c(=O)c12,Activity,Escherichia coli,inactive
same,Activity,Enterococcus faecalis [3],inactive
same,Activity,Streptococcus pneumoniae [4],inactive
same,Activity,Staphylococcus aureus [5],inactive
same,IC50,[6],0.7 µM
same,Activity,Klebsiella pneumoniae,inactive
same,Activity,Streptococcus pneumoniae [7],inactive
same,Activity,Staphylococcus aureus [8],inactive
same,Activity,Pseudomonas aeruginosa,inactive
same,Activity,Erythrocyte,Non-Toxic
same,Activity,Enterococcus faecalis [9],inactive
same,Activity,Salmonella enteritidis,inactive
same,Activity,[10],inactive
same,Activity,[11],inactive
same,Activity,Acinetobacter baumannii,inactive
COc1ncnc2scc(C(=O)NCc3ccc(CN4CCOCC4)cc3)c12,Activity,Erythrocyte,Non-Toxic
same,ΔTm,[1],1 to 2 °C
same,inhibition,[2],inactive
CCCCCCCCNCc1ccc(CNC(=O)c2csc3ncnc(OCCC)c23)cc1,ΔTm,[1],1 to 2 °C
same,inhibition,[2],inactive
CCCCCCCCNCc1ccc(CNC(=O)c2csc3ncnc(OC)c23)cc1,Activity,Erythrocyte,Non-Toxic
same,ΔTm,[1],1 to 2 °C
same,inhibition,[2],inactive
CCCOc1ncnc2scc(C(=O)NCc3ccc(CNCc4ccccc4)cc3)c12,Activity,Erythrocyte,Non-Toxic
same,ΔTm,[1],1 to 2 °C
same,inhibition,[2],inactive
Cl.NCCCCCCCNCc1ccc(CNC(=O)c2csc3nc[nH]c(=O)c23)cc1,Activity,Escherichia coli,inactive
same,Activity,Enterococcus faecalis [3],inactive
same,Activity,Streptococcus pneumoniae [4],inactive
same,Activity,Staphylococcus aureus [5],inactive
same,IC50,[6],0.14 µM
same,Activity,Klebsiella pneumoniae,inactive
same,Activity,Streptococcus pneumoniae [7],inactive
same,Activity,Staphylococcus aureus [8],inactive
same,Activity,Pseudomonas aeruginosa,inactive
same,Activity,Erythrocyte,Non-Toxic
same,Activity,Enterococcus faecalis [9],inactive
same,Activity,Salmonella enteritidis,inactive
same,Activity,[10],inactive
same,Activity,[11],inactive
same,Activity,Acinetobacter baumannii,inactive
CCCCCCOc1ncnc2scc(C(=O)NCc3ccc(CNCc4ccccc4)cc3)c12,ΔTm,[1],1 to 2 °C
same,inhibition,[2],inactive
Cl.NCCOCCOCCNCc1ccc(CNC(=O)c2csc3nc[nH]c(=O)c23)cc1,Activity,Escherichia coli,inactive
same,Activity,Enterococcus faecalis [3],inactive
same,Activity,Streptococcus pneumoniae [4],inactive
same,Activity,Staphylococcus aureus [5],inactive
same,IC50,[6],0.45 µM
same,Activity,Klebsiella pneumoniae,inactive
same,Activity,Streptococcus pneumoniae [7],inactive
same,Activity,Staphylococcus aureus [8],inactive
same,Activity,Pseudomonas aeruginosa,inactive
same,Activity,Erythrocyte,Non-Toxic
same,Activity,Enterococcus faecalis [9],inactive
same,Activity,Salmonella enteritidis,inactive
same,Activity,[10],inactive
same,Activity,[11],inactive
same,Activity,Acinetobacter baumannii,inactive
CCCOc1ncnc2scc(C(=O)NCc3ccc(CN4CCOCC4)cc3)c12,Activity,Erythrocyte,Non-Toxic
same,ΔTm,[1],1 to 2 °C
same,inhibition,[2],inactive
CCCCCCCCNCc1ccc(CNC(=O)c2csc3ncnc(OCc4ccc(N=[N+]=[N-])cc4)c23)cc1,IC50,[6],1.8 µM
same,ΔTm,[1],1 to 2 °C
Cl.NCCCCNCc1ccc(CNC(=O)c2csc3nc[nH]c(=O)c23)cc1,Activity,Escherichia coli,inactive
same,Activity,Enterococcus faecalis [3],inactive
same,Activity,Streptococcus pneumoniae [4],inactive
same,Activity,Staphylococcus aureus [5],inactive
same,IC50,[6],0.08 µM
same,Activity,Klebsiella pneumoniae,inactive
same,Activity,Streptococcus pneumoniae [7],inactive
same,Activity,Staphylococcus aureus [8],inactive
same,Activity,Pseudomonas aeruginosa,inactive
same,Activity,Erythrocyte,Non-Toxic
same,Activity,Enterococcus faecalis [9],inactive
same,Activity,Salmonella enteritidis,inactive
same,Activity,[10],inactive
same,Activity,[11],inactive
same,Activity,Acinetobacter baumannii,inactive
CCN(Cc1ccccc1)Cc1ccc(CNC(=O)c2csc3nc[nH]c(=O)c23)cc1,Activity,Streptococcus pneumoniae [4],inactive
same,IC50,[6],2.2 µM
same,Activity,Staphylococcus aureus [8],inactive
same,Activity,Erythrocyte,Non-Toxic
same,Activity,Enterococcus faecalis [9],inactive
same,Activity,[10],inactive
same,Activity,[11],inactive
CCCCCCCCNCc1ccc(CNC(=O)c2csc3ncnc(OCCCCCC)c23)cc1,ΔTm,[1],1 to 2 °C
same,inhibition,[2],inactive
